Source: ChEMBL document CHEMBL3286172, “Exploring the role of 2-chloro-6-fluoro substitution in 2-alkylthio-6-benzyl-5-alkylpyrimidin-4(3H)-ones: effects in HIV-1-infected cells and in HIV-1 reverse transcriptase enzymes” (J Med Chem, 2014)

Experiments:
[1] = test system: Human immunodeficiency virus 1; experiment: Antiviral activity against wild type HIV-1 NL4-3 infected in human MT4 cells assessed as inhibition of virus-induced cytopathic effect by MTT method; assay type: functional, organism-based; details: Human immunodeficiency virus 1, NL4-3, MT4
Summary of the method: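 MT-4 lymphoid cells infected with wild-type HIV-1 NL4-3 while exposed to a range of drug concentrations. Viable cells counted by tetrazolium (MTT) colorimetry at day 5 post-infection. Means of at least two experiments.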

[2] = Cytotoxicity against human MT4 cells assessed as induction of cell death by MTT method; assay type: cell-based
Summary of the method: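 Mock-infected MT-4 cells exposed to a range of drug concentrations. Viability read by MTT colorimetry at day 5. […] Top concentration was limited where compound precipitated in the culture medium. Means of at least two experiments.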

[3] = Selectivity index, ratio of CC50 for human MT4 cells to EC50 for wild type HIV-1 NL4-3 infected in human MT4 cells; assay type: toxicity, cell-based; details: read-out: Ratio CC50/EC50
Summary of the method: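 Ratio of CC50 to EC50, both from MTT readings in MT-4 cells at day 5. CC50 was taken in mock-infected cells and EC50 in cells infected with wild-type NL4-3. Values are means of at least two experiments.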

[4] = test system: Human immunodeficiency virus 1; experiment: Antiviral activity against HIV-1 harboring NNTRI-resistant reverse transcriptase K103N mutant infected in human MT4 cells assessed as inhibition of virus-induced cytopathic effect by MTT method; assay type: functional, organism-based; details: Human immunodeficiency virus 1, MT4
[5] = test system: Human immunodeficiency virus 1; experiment: Antiviral activity against HIV-1 harboring NNTRI-resistant reverse transcriptase Y181C mutant infected in human MT4 cells assessed as inhibition of virus-induced cytopathic effect by MTT method; assay type: functional, organism-based; details: Human immunodeficiency virus 1, MT4
Summary of the method: (§1)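 MT-4 lymphoid cells infected with HIV-1 carrying RT K103N, Y181C or Y188L, with a range of drug concentrations present. Viable cells counted by MTT colorimetric assay at day 5 post-infection. […] Highest concentration tested was limited by precipitation in culture medium. Means of at least two experiments.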

[6] = test system: Human immunodeficiency virus 1; experiment: Antiviral activity against HIV-1 harboring NNTRI-resistant reverse transcriptase Y188L mutant infected in human MT4 cells assessed as inhibition of virus-induced cytopathic effect by MTT method; assay type: functional, organism-based; details: Human immunodeficiency virus 1, MT4; summary of the method: as §1
[7] = test system: Human immunodeficiency virus 1; experiment: Fold resistance, ratio of EC50 for HIV-1 harboring NNTRI-resistant reverse transcriptase K103N mutant infected in human MT4 cells to EC50 for wild type HIV-1 NL4-3 infected in human MT4 cells; assay type: functional
[8] = test system: Human immunodeficiency virus 1; experiment: Fold resistance, ratio of EC50 for HIV-1 harboring NNTRI-resistant reverse transcriptase Y181C mutant infected in human MT4 cells to EC50 for wild type HIV-1 NL4-3 infected in human MT4 cells; assay type: functional
Summary of the method: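 MT-4 cells infected with HIV-1 mutant (K103N or Y181C) or wild-type NL4-3, with drug present. […] Fold resistance is the mutant EC50 divided by the wild-type NL4-3 EC50. EC50 values are means of at least two experiments.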

[9] = test system: Human immunodeficiency virus 1; experiment: Fold resistance, ratio of ID50 for HIV-1 recombinant NNTRI-resistant reverse transcriptase L100I mutant to ID50 for wild type HIV-1 recombinant reverse transcriptase
Summary of the method: (§2)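 Recombinant wt or mutant HIV-1 RT, purified to >95%, at 2-4 nM. RNA-dependent DNA polymerase activity with 0.5 µg poly(rA)/oligo(dT)10:1 (0.3 µM 3'-OH ends), 10 µM [3H]-dTTP and 8% final DMSO. Incorporation was sampled at 2-min intervals. ID50 came from fitting to a fully non-competitive model. Ratio is ID50 mutant/ID50 wt. Means of at least three experiments.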

[10] = test system: Human immunodeficiency virus 1; experiment: Fold resistance, ratio of ID50 for HIV-1 recombinant NNTRI-resistant reverse transcriptase K103N mutant to ID50 for wild type HIV-1 recombinant reverse transcriptase; summary of the method: as §2
[11] = test system: Human immunodeficiency virus 1; experiment: Fold resistance, ratio of EC50 for HIV-1 harboring NNTRI-resistant reverse transcriptase Y188L mutant infected in human MT4 cells to EC50 for wild type HIV-1 NL4-3 infected in human MT4 cells; assay type: functional
Summary of the method: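 HIV-1 NL4-3 (wt) or Y188L mutant infection of MT-4 cells across a range of drug concentrations. Viable cells were counted by MTT at day 5 post-infection. […] Fold resistance is mutant EC50 over wt EC50. Means of at least two experiments.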

[12] = target: Human immunodeficiency virus type 1 reverse transcriptase (Human immunodeficiency virus 1) (UniProt Q72547)
[13] = test system: Human immunodeficiency virus type 1 reverse transcriptase (Human immunodeficiency virus 1), Q72547 [K103N]
[14] = test system: Human immunodeficiency virus type 1 reverse transcriptase (Human immunodeficiency virus 1), Q72547 [L100I]
[15] = test system: Human immunodeficiency virus 1; experiment: Fold resistance, ratio of ID50 for HIV-1 recombinant NNTRI-resistant reverse transcriptase Y181I mutant to ID50 for wild type HIV-1 recombinant reverse transcriptase
Summary of the method: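 RNA-dependent DNA polymerase activity with 0.5 µg poly(rA)/oligo(dT)10:1 (0.3 µM 3'-OH ends), 10 µM [3H]-dTTP and 8% final DMSO. Incorporation was sampled at 2-min intervals. ID50 came from fitting to a fully non-competitive model. Means of at least three experiments.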

Compound	EC50 [1] [nM]	CC50 [2] [µM]	selectivity ratio [3]	EC50 [4] [nM]	EC50 [5] [nM]	EC50 [6] [µM]	Ratio EC50 [7]	Ratio EC50 [8]	Ratio [9]	Ratio [10]	Ratio EC50 [11]	ID50 [12] [nM]	ID50 [13] [µM]	ID50 [14] [µM]	Ratio [15]
CCCSc1nc(Cc2c(F)cccc2Cl)cc(=O)[nH]1	260	> 80	> 308	18800	8200	> 80	72	31							
CC[C@H](C)Sc1nc([C@@H](C)c2c(F)cccc2Cl)cc(=O)[nH]1	144	> 73	> 507	7640	> 73300	> 73.3	53		4						
CC[C@@H](C)Sc1nc([C@@H](C)c2c(F)cccc2Cl)cc(=O)[nH]1	47	> 52	> 1110	5560	13200	> 51.6	118	281	4	365					
CC[C@@H](C)Sc1nc([C@H](C)c2c(F)cccc2Cl)c(C)c(=O)[nH]1	0.06	> 70.4		15	87	0.39			41	101					
CC[C@@H](C)Sc1nc([C@@H](C)c2c(F)cccc2Cl)c(C)c(=O)[nH]1	1.4	> 70.4		150	890	3.3			37	69					
CC[C@H](C)Sc1nc([C@@H](C)c2c(F)cccc2Cl)c(C)c(=O)[nH]1	3660	> 47		> 47000	> 47000	> 47			0.2						
CCC(c1nc(SC(C)C)[nH]c(=O)c1C)c1c(F)cccc1F (racemic)	4	> 30	> 7500	530	750	0.27	132	187			67	4	0.31	0.21	
CCC(C)Sc1nc(C(CC)c2c(F)cccc2F)c(C)c(=O)[nH]1 (racemic)	0.8	> 3	> 3750	200	300	0.9	250	375			1125	6	0.14	0.048	
CCC(c1nc(SC2CCCC2)[nH]c(=O)c1C)c1c(F)cccc1F (racemic)	11	30	2730	1000	1100	1.6	91	100			145	5	0.38	0.11	
CC(C)Sc1nc(C(C)c2c(F)cccc2Cl)cc(=O)[nH]1 (racemic)	2	> 75	> 37500	1100	7500	30.7	550	3750			15350	8	1.3	0.34	
CCCSc1nc(C(C)c2c(F)cccc2Cl)cc(=O)[nH]1 (racemic)	3	> 75	> 25000	890	2300	7.9	297	767			2633	8	1.3	0.5	
CCCCSc1nc(C(C)c2c(F)cccc2Cl)cc(=O)[nH]1 (racemic)	0.3	> 73		1100	3900	5.6			60	220		10	2.2	0.6	
CC(c1cc(=O)[nH]c(SC2CCCC2)n1)c1c(F)cccc1Cl (racemic)	0.3	> 71	> 237000	900	3000	> 71	3000	10000				15	1.8	1.1	
CCCSc1nc(C(CC)c2c(F)cccc2Cl)c(C)c(=O)[nH]1 (racemic)	26	> 3	> 115	2100	2800	> 3	81	108	48	126		5	0.63	0.24	700
CCCCSc1nc(C(C)c2c(F)cccc2F)c(CC)c(=O)[nH]1 (racemic)	57	> 3	> 53	> 3000	> 3000	> 3			93	130		3	0.39	0.28	1000
CCc1c(C(C)c2c(F)cccc2F)nc(SC2CCCC2)[nH]c1=O (racemic)	160	> 3	> 19	> 3000	> 3000	> 3			65	100		2	0.2	0.13	900
CCCSc1nc(C(CC)c2c(F)cccc2F)c(C)c(=O)[nH]1 (racemic)	12	> 3	> 250	> 3000	> 3000	> 3			37	70		6	0.42	0.22	600
CC[C@H](C)Sc1nc([C@H](C)c2c(F)cccc2Cl)cc(=O)[nH]1 (racemic)	11	> 39	> 3540	1220	1240	7.4	111	113	24	229	673				
CC[C@H](C)Sc1nc([C@H](C)c2c(F)cccc2Cl)c(C)c(=O)[nH]1 (racemic)	43900	> 70.4		> 70000	64000	> 70			0.1						
CCC(C)Sc1nc(O)c(C)c(C(C)c2c(F)cccc2F)n1 (racemic)	0.9	> 3	> 3330	110	71	> 3	122	79				31	1.7	0.67	
Cc1c(O)nc(SC(C)C)nc1C(C)c1c(F)cccc1F (racemic)	1			270	120	> 3	270	120				3	0.58	0.28	
